# Results reported in BindingDB's records for doi:10.1021/jm800174p (University of Minnesota, 2009).
# Molecular target: Mu-type opioid receptor (Homo sapiens, UniProt P35372)
# Assay: Displacement of [3H]DAMGO from mu opioid receptor expressed in CHO cells
# Summary of the method: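 Membranes came from CHO cells stably expressing MOP receptor alone or with CCK2 receptor. They were incubated with [3H]DAMGO (0.4 nM) plus increasing unlabeled ligand for 2 h at room temperature in KRH, pH 7.4, with 0.2% BSA and soybean trypsin inhibitor. Nonspecific binding was set with 1 μM DAMGO. Samples were filtered on PEI-soaked GF/C and scintillation counted; Ki and Bmax (pmol/mg protein) came from LIGAND analysis. Mean±S.E.M., 3-5 experiments.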
# Chain of Mu-type opioid receptor (P35372 whole entry): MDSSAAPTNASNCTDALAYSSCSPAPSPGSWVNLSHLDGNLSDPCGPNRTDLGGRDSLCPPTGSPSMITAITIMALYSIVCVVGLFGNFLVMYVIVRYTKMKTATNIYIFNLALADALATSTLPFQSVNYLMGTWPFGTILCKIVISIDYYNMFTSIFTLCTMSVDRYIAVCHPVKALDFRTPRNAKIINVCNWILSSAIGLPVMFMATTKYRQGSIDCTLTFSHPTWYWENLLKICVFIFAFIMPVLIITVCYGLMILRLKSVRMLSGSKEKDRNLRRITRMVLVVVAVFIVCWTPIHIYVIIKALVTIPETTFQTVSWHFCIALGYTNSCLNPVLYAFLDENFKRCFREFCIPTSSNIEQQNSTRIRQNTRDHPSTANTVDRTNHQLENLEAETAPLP
row,Compound,Ki [nM]
1,"CNC(=O)COCC(=O)NCCCCNC(=O)COCC(=O)N[C@H]1CC[C@@]2(O)[C@H]3Cc4cc(O)cc5c4[C@@]2(CCN3C)[C@H]1O5 [2-({[(1S,5R,13R,14S,17S)-9,17-dihydroxy-4-methyl-12-oxa-4-azapentacyclo[9.6.1.0^{1,13}.0^{5,17}.0^{7,18}]octadeca-7(18),8,10-trien-14-yl]carbamoyl}methoxy)-N-(4-{2-[(methylcarbamoyl)methoxy]acetamido}butyl)acetamide]",29.8

# Molecular target: not listed separately
# Assay: Displacement of [3H]DAMGO from CCK2R-MOPR coexpressed in CHO cells
row,Compound,Ki [nM]
1,CN1C(=O)[C@H](NC(=O)Nc2cccc(OCCNC(=O)COCC(=O)NCCCCCCNC(=O)COCC(=O)N[C@H]3CC[C@@]4(O)[C@H]5Cc6cc(O)cc7c6[C@@]4(CCN5C)[C@H]3O7)c2)N=C(c2ccccc2)c2ccccc21 [1-{1-Diglycoldiamide-6-[m-(R(+)-1)ureaphenoxy]ethane}-2-(N-oxymorphyldiglycoldiamide)hexane],16.3
2,"C[C@@H](NC(=O)[C@@H](N)Cc1ccc(O)cc1)C(=O)NCC(=O)N(C)[C@@H](Cc1ccccc1)C(=O)NCCO [[tyrosyl-3,5-3H(N)]-D-Ala2-Mephe4-glyol5-enkephalin]",11
3,CN1C(=O)[C@H](NC(=O)Nc2cccc(OCCNC(=O)COCC(=O)NCCNC(=O)COCC(=O)N[C@H]3CC[C@@]4(O)[C@H]5Cc6cc(O)cc7c6[C@@]4(CCN5C)[C@H]3O7)c2)N=C(c2ccccc2)c2ccccc21 [1-{1-Diglycoldiamide-2-[m-(R(+)-1)ureaphenoxy]ethane}-2-(N-oxymorphyldiglycoldiamide)ethane],7.3
4,CN1C(=O)[C@H](NC(=O)Nc2cccc(OCCNC(=O)COCC(=O)NNC(=O)COCC(=O)N[C@H]3CC[C@@]4(O)[C@H]5Cc6cc(O)cc7c6[C@@]4(CCN5C)[C@H]3O7)c2)N=C(c2ccccc2)c2ccccc21 [N-{m-[R(+)-1]Ureaphenoxy}ethyldiglycolamidehydrazide-N'-oxymorphyldiglycolamidedihydrazide],3.9
5,CN1C(=O)[C@H](NC(=O)Nc2cccc(OCCNC(=O)COCC(=O)N[C@H]3CC[C@@]4(O)[C@H]5Cc6cc(O)cc7c6[C@@]4(CCN5C)[C@H]3O7)c2)N=C(c2ccccc2)c2ccccc21 [N-{m-[R(+)-1]Ureaphenoxy}ethyl-N'-oxymorphyldiglycoldiamide],14.2
